Laboratory results: ChEMBL document CHEMBL1134329, “Dopamine D(3) receptor antagonists. 1. Synthesis and structure-activity relationships of 5,6-dimethoxy-N-alkyl- and N-alkylaryl-substituted 2-aminoindans” (J Med Chem, 2001)
pKi: −log10 of the molar value.

Tests used:
Rattus norvegicus [1] = species on record: Rattus norvegicus; assay: In vitro stability in rat hepatocytes relative to that of PNU-93385.; assay type: functional; conditions: Hepatocyte
Method in brief: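 Compound incubated alongside reference PNU-93385. Metabolism followed by HPLC with UV detection. Intrinsic clearance is expressed relative to the reference to give relative metabolic stability.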

[2] = target: D(2) dopamine receptor (Rattus norvegicus) (UniProt P61169); assay: Inhibition of [3H]-PNU-86170 binding at D2 dopamine receptors on CHO cell membranes; 1000 nM; assay type: cell-based
Chain of D(2) dopamine receptor (Rattus norvegicus) (P61169 whole entry): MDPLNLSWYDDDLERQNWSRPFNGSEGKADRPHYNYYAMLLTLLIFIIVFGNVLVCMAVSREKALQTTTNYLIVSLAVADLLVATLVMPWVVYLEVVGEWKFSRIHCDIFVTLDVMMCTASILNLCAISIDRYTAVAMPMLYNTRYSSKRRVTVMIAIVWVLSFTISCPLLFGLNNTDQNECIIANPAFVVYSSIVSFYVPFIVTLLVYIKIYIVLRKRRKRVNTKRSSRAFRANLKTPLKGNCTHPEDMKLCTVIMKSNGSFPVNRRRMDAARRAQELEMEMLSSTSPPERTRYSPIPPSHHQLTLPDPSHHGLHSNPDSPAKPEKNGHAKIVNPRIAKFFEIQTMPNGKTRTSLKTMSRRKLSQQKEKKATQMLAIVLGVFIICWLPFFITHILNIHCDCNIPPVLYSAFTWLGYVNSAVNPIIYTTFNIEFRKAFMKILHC
Method in brief: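 Single-point screen at 1000 nM in duplicate, reported as mean % inhibition. Rat D2 receptor stably expressed in CHO cell membranes, labelled with [3H]-PNU-86170 (2 nM). Buffer 20 mM HEPES/10 mM MgSO4 pH 7.4, 1 h at room temperature. Nonspecific binding defined by 3 µM haloperidol.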

[3] = target: D(3) dopamine receptor (Rattus norvegicus) (UniProt P19020); assay: Inhibition of [3H]spiperone at D3 dopamine receptors on CHO cell membranes; 1000 nM; assay type: cell-based
Chain of D(3) dopamine receptor (Rattus norvegicus) (P19020 whole entry): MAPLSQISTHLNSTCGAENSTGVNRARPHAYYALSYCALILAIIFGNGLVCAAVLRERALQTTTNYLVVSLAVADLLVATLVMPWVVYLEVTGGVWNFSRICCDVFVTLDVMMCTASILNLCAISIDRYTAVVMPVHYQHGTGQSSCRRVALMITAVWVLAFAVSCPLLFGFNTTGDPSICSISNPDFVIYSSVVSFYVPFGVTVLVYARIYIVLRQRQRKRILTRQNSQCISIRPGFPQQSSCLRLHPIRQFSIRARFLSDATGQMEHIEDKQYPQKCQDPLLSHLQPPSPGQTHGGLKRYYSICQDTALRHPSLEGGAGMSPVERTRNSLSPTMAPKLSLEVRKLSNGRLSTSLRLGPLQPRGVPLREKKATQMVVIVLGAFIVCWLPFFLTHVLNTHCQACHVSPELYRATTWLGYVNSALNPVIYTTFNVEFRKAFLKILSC
Method in brief: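 Cloned rat D3 receptor in stably transfected CHO cell membranes, filtration assay with [3H]spiperone (0.3 nM). Single concentration of 1000 nM in duplicate, given as mean % inhibition. Buffer 20 mM HEPES, 10 mM MgSO4, 150 mM NaCl, 1 mM EDTA pH 7.4, 1 h at room temperature. 3 µM haloperidol for nonspecific binding.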

D(3) dopamine receptor = D(3) dopamine receptor (Rattus norvegicus, UniProt P19020); assay: Affinity at rat D3 dopamine receptor on CHO cell membranes by [3H]spiperone displacement.
Chain of D(3) dopamine receptor (P19020 whole entry): as above

D(2) dopamine receptor = D(2) dopamine receptor (Rattus norvegicus, UniProt P61169); assay: Affinity at D2 dopamine receptor on CHO cell membranes by [3H]PNU-86170 displacement.
Chain of D(2) dopamine receptor (P61169 whole entry): as the sequence (P61169 whole entry) above
Method in brief: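 Cloned rat D2 receptor stably expressed in CHO cells; membranes from cell pellets disrupted in ice-cold 50 mM Tris/5 mM EDTA/5 mM EGTA pH 7.4 with graded centrifugation. [3H]-PNU-86170 (2 nM) competition, 11 concentrations in duplicate, 20 mM HEPES/10 mM MgSO4 pH 7.4, 1 h room temperature. Haloperidol 3 µM defines nonspecific binding. Filtration or SPA read-out; one-site fit IC50, Ki by Cheng-Prusoff.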

[4] = target: T1, 5-hydroxytryptamine receptor 1A (Rattus norvegicus, UniProt P19327); assay: Binding affinity towards 5-hydroxytryptamine 1A receptor
T1 sequence (P19327 whole entry): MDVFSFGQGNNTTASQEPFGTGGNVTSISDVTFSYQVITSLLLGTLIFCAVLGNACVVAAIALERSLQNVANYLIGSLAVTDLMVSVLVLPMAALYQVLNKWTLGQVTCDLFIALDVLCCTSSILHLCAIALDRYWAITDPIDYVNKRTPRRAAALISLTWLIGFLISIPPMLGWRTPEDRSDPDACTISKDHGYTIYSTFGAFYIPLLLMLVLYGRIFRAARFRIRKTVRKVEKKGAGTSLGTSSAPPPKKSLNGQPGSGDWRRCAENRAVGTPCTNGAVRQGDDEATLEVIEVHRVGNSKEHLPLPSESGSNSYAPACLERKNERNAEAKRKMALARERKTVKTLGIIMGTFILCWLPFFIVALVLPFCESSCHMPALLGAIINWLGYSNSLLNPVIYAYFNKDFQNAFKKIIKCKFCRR
Method in brief: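 Competition binding with [3H]-8-OH-DPAT at 5-HT1A sites in CHO cells expressing the cloned receptor. Affinity is given as Ki (nM) with SD or 95% CI. Compounds were first screened at 1 µmol/L in a monoaminergic/opioid/adrenergic receptor profile binding assay.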

Rattus norvegicus [5] = assay: Inhibition of (+)-MK-801-induced hyperactivity in rats following 100 umol/kg i.p.; assay type: functional; design: scale not given: the % may be the effect or the level left
Method in brief: (§1)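 Rats given (+)-MK-801 0.2 mg/kg sc plus test compound ip, 10-200 µmol/kg, in vehicle of 0.9% NaCl in 0.25% methylcellulose. Locomotor activity expressed as % of vehicle control ±SEM, 8-26 animals per group.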

Rattus norvegicus [6] = assay: Inhibition of (+)-MK-801-induced hyperactivity in rats following 10 uM/kg i.p.; assay type: functional; design: scale not given: the % may be the effect or the level left; method in brief: as §1
Rattus norvegicus [7] = assay: Inhibition of (+)-MK-801-induced hyperactivity in rats following 200 umol/kg i.p.; assay type: functional; design: scale not given: the % may be the effect or the level left; method in brief: as §1
Rattus norvegicus [8] = assay: Inhibition of (+)-MK-801-induced hyperactivity in rats following 30 umol/kg i.p.; assay type: functional; design: scale not given: the % may be the effect or the level left; method in brief: as §1

| SMILES | Stability (Rattus norvegicus [1]) | inhibition [2] | inhibition [3] | pKi (D(3) dopamine receptor) | pKi (D(2) dopamine receptor) | other results |
| --- | --- | --- | --- | --- | --- | --- |
| CCCN(Cc1cccs1)C1Cc2cc(OC)c(OC)cc2C1 | 35% | 20% | 35% |  |  |  |
| COc1cc2c(cc1OC)CC(N1CCOCC1)C2 | 41% | 10% | -2% |  |  |  |
| CCCNC1Cc2cc(OC)c(OC)cc2C1 |  | 19% | 17% |  |  |  |
| CCCN(CCc1cccc(F)c1)C1Cc2cc(OC)c(OC)cc2C1 |  |  |  | 7.52 | 6.90 |  |
| CCCN(CCc1cccnc1)C1Cc2cc(OC)c(OC)cc2C1 |  |  |  | 6.87 | 6.54 |  |
| CCCN(CCc1csc(N)n1)C1Cc2cc(OC)c(OC)cc2C1 |  |  |  | 6.87 | 6.58 |  |
| C=CCN(CC=C)C1Cc2cc(OC)c(OC)cc2C1 | 13% | 19% | 12% |  |  |  |
| CCCN(CCc1cccs1)C1Cc2cc(OC)c(OC)cc2C1 | 26% | 86% |  | 7.11 |  |  |
| CCN(CC)C1Cc2cc(OC)c(OC)cc2C1 |  | 9% | 20% |  |  |  |
| CCC(C)NC1Cc2cc(OC)c(OC)cc2C1 (configuration not stated) |  | 4% | 0% |  |  |  |
| CCC(CC)NC1Cc2cc(OC)c(OC)cc2C1 |  | 0% | 0% |  |  |  |
| COc1cc2c(cc1OC)CC(N(CC1CC1)CC1CC1)C2 | 22% | 15% | 0% |  |  |  |
| COc1cc2c(cc1OC)CC(N1CCCC1)C2 |  | 13% | 4% |  |  |  |
| COc1cc2c(cc1OC)CC(N)C2 |  | 2% | 0% |  |  |  |
| CCCN1CC[C@H]2c3c(cccc3C(N)=O)CC[C@H]21 | 100% |  |  |  |  |  |
| CCCN(CCc1ccc(Br)cc1)C1Cc2cc(OC)c(OC)cc2C1 |  |  |  | 7.66 | 7.01 |  |
| CCCN(Cc1ccsc1)C1Cc2cc(OC)c(OC)cc2C1 | 15% |  |  | 6.43 | 5.91 |  |
| CCCN(CCCc1ccccc1)C1Cc2cc(OC)c(OC)cc2C1 | 67% |  |  | 7.64 | 6.81 |  |
| CCCN(CCc1ccc(C(N)=O)cc1)C1Cc2cc(OC)c(OC)cc2C1 |  |  |  | 7.38 | 6.91 |  |

| SMILES | Stability (Rattus norvegicus [1]) | inhibition [2] | inhibition [3] | pKi (D(3) dopamine receptor) | pKi (D(2) dopamine receptor) | other results |
| --- | --- | --- | --- | --- | --- | --- |
| CCCN(CCc1ccccc1)C1Cc2cc(OC)c(OC)cc2C1 | 12% |  |  | 7.49 | 7.57 |  |
| CCCN(CCC)C1Cc2cccc(O)c2C1 (configuration not stated) |  |  |  | 7.38 | 8.28 | pKi [4]: 7.71 |
| CCCN(CCC)C1Cc2cc(OC)c(OC)cc2C1 [PNU-99194A] | 38% |  |  | 7.51 | 6.00 | Control (Rattus norvegicus [5]): 391%; Control (Rattus norvegicus [6]): 583%; Control (Rattus norvegicus [7]): 143%; Control (Rattus norvegicus [8]): 447% |
| CCCN(CCC)C1Cc2ccc(O)cc2C1 (configuration not stated) |  |  |  | 7.85 | 7.28 | pKi [4]: < 5.52 |
| CCCN(CC1CC1)C1Cc2cc(OC)c(OC)cc2C1 | 23% |  |  |  |  |  |
| COc1cc2c(cc1OC)CC(N(CCCF)CCCF)C2 | 8% |  | 3% |  |  |  |
| CCCN(CCc1ccc(OC)cc1)C1Cc2cc(OC)c(OC)cc2C1 | 53% |  |  | 7.41 | 6.79 |  |
| CCCN(CCc1cccc(N)c1)C1Cc2cc(OC)c(OC)cc2C1 |  |  |  | 7.35 | 6.79 |  |
| CCCN(CCCF)C1Cc2cc(OC)c(OC)cc2C1 | 9% |  |  | 6.47 | 5.74 |  |
| CCCN(CC)C1Cc2cc(OC)c(OC)cc2C1 | 42% |  |  | 7.19 | 6.43 |  |
| CCCN(CCc1ccc(OC)c(OC)c1)C1Cc2cc(OC)c(OC)cc2C1 |  |  |  | 7.54 | 7.18 |  |
| CCCN(CCC)C1Cc2cccc(OC)c2C1 (configuration not stated) |  |  |  | 7.35 | 8.38 | pKi [4]: 8.29 |
| COc1cc2c(cc1OC)CC(N1CCCCCC1)C2 | 32% | 2% | 3% |  |  |  |
| CCCN(CCc1ccc(C(F)(F)F)cc1)C1Cc2cc(OC)c(OC)cc2C1 |  |  |  | 7.47 | 6.51 |  |
| CCCN(C(C)CC)C1Cc2cc(OC)c(OC)cc2C1 (configuration not stated) |  | 2% | 16% |  |  |  |
| CCCN(CCc1ccsc1)C1Cc2cc(OC)c(OC)cc2C1 | 14% |  |  | 7.85 | 7.21 |  |
| CCCN(CCC)C1Cc2ccc(OC)cc2C1 (configuration not stated) |  |  |  | 7.08 | 6.58 |  |
| COc1cc2c(cc1OC)CC(N(C)C)C2 | 59% | 19% | 26% |  |  |  |
| CCCCN(CCCC)C1Cc2cc(OC)c(OC)cc2C1 | 13% | 22% |  | 6.74 |  |  |
